These results are taken from publication PMC9677924 (International Journal of Nanomedicine, 2022).

In brackets after ≈: the same amount, converted by molar mass.

Data set [1] deals with MCF-7/HER2 cells. Description: In vitro cytotoxicity, MTT assay. The class given is cell-based. The settings on record: Homo sapiens, MCF7, 48 h, read-out: IC50 (ng/mL) Free Drug. Put shortly: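 MCF-7/HER2 cells grown in DMEM/F12 with 10% FBS and 1% penicillin/streptomycin/amphotericin B at 37 °C, 5% CO2. Seeded at 1×10^4 cells/well for 24 h, then exposed to test compounds (free or nanocarrier forms) at 1~500 ng/mL. Methods give a 48 h exposure; the figure legend gives 72 h. Then 0.5 mg/mL MTT for 3 h, formazan dissolved in DMSO, absorbance read at 550 nm.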

Data set [2] in a line: In vivo pharmacokinetic studies. Set-up: species or system Sprague-Dawley rats.
The subject of data set [3] is MCF-7/HER2 tumors. Description: In vivo tumor inhibition studies. The arrangement: species or system nude mice. The settings on record: day 24, compared with the PBS group; IV Q3D×4. The method, boiled down:
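Female nude mice (7 weeks) injected s.c. in the right thigh with 1×10^6 MCF-7/HER2 cells, plus 20 μg estradiol valerate in sesame oil s.c. in the neck. At ~100 mm3, mice were randomized to 10 groups (n=4, saline control). They received IV tail-vein doses equivalent to 5 mg/kg taxane and/or 2.5 mg/kg PI3K inhibitor every 3 days ×4. Volume (L×W²/2) and body weight were recorded every 3 days. Tumors were excised and weighed on day 24.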

A short description of data set [4]: In vitro release of docetaxel and pictilisib. In kind it is physicochemical. The settings on record: after 12 h.
The conditions of data set [5]: cited from earlier work.
The conditions of data set [6]: cited from earlier work. The source holds these as a separate data set.
Data set [7] is described as follows: Biosafety examination. As to conditions: after the Q3D×4 regimen. In kind it is in vivo, nude mice. The method, boiled down: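 Organs and tumors came from the MCF-7/HER2 xenograft nude-mouse study (IV dosing every 3 days ×4). Tail morphology was examined on day 24. On day 28 after administration, tissues were fixed in 4% paraformaldehyde. Heart, liver, spleen, lungs and kidneys were H&E-stained and scored for inflammatory cell infiltration.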

Data set [8] can be described thus: In vivo biodistribution studies in MCF-7/HER2 tumor-bearing mice. Set-up: species or system nude mice. As to conditions: 8 h after administration; liver and kidneys.
The mark [9] stands for this setting: female, Sprague-Dawley, rat, plasma, iv, 2.5 mg/kg.
[10] abbreviates: female, Sprague-Dawley, rat, plasma, iv, 5 mg/kg.

`CS(=O)(=O)N1CCN(Cc2cc3nc(-c4cccc5[nH]ncc45)nc(N4CCOCC4)c3s2)CC1` [PIC, pictilisib]: in data set [1], the IC50 stood at 86.8 ± 17.6 ng/mL (≈ 0.169 µM). In addition, in data set [2] (setting [9]), the AUC(0-inf) is 536 ± 44 ng·h/mL, the AUC(0-t) was found to be 530 ± 46 ng·h/mL, the Vd came out at 19.7 ± 6.27 L/kg and the half-life was 2.92 ± 0.97 h. Also, the “C0 (μg/mL) of PIC” value in data set [2] (pictilisib in plasma, IV 2.5 mg/kg BW PIC, rats, n=3, listed as Free PIC, 2.5 mg/kg) worked out at 0.691 ± 0.115 µg/mL. In data set [3], the “tumor weights / tumor inhibition” value is “little antitumor efficacy”. In addition, the “precipitation in the dialysis bag” value in data set [4] was “precipitation in the free PIC group was observed”. In addition, in data set [5], the “log P” value is given as 1.96. The pKa in data set [6] is 13.19.

Regarding `CC(=O)O[C@@]12CO[C@@H]1C[C@H](O)[C@@]1(C)C(=O)[C@H](O)C3=C(C)[C@@H](OC(=O)[C@H](O)[C@@H](NC(=O)OC(C)(C)C)c4ccccc4)C[C@@](O)([C@@H](OC(=O)c4ccccc4)[C@H]21)C3(C)C` [DTX, docetaxel], the IC50 in data set [1] was found to be 12.5 ± 2.69 ng/mL (≈ 0.0155 µM). Also, in data set [2] (setting [10]), the AUC(0-inf) was determined as 524 ± 37 ng·h/mL, the AUC(0-t) turned out to be 487 ± 37 ng·h/mL, the Vd came out at 73.4 ± 5.22 L/kg and the clearance was 160 mL/min/kg. Moreover, in data set [2] (setting [10]), the half-life was 5.32 ± 0.24 h. Also, the “Relative bioavailability (%) of DTX” value in data set [2] (relative to Free DTX, IV 5 mg/kg BW DTX, rats) came to 100%. Also, the “liver, H&E staining (inflammatory cell infiltration)” value in data set [7] is reported as “slight liver damage”. The “accumulation of DTX in major organs” value in data set [8] is “higher accumulation in the liver and kidneys”.

Usually AUC(0-inf) stands for total exposure, with the tail of the curve extrapolated. Lower therefore signals less exposure. By AUC(0-t) is commonly meant the area under the concentration-time curve up to a stated or last time point. The Vd is a proportionality between amount in the body and measured concentration, not a real space. By half-life is commonly meant how long it takes for the measured level to halve. Read a high half-life as slow decline. One may read the log P as the decadic logarithm of the partition coefficient of the neutral form, usually between octanol and water. A word on the pKa: it is the pH at which an ionisable group is half protonated. For orientation: clearance means the volume of plasma or blood freed of the substance per unit of time.
